Results on six molecules are retold here after ChEMBL document CHEMBL1134050, “Phenyl benzenesulfonamides are novel and selective 5-HT6 antagonists: identification of N-(2,5-dibromo-3-fluorophenyl)-4-methoxy-3-piperazin-1-ylbenzenesulfonamide (SB-357134)” (Bioorg Med Chem Lett, 2001).

A short description of series [1]: Plasma Clearance measured at steady-state following iv infusion at 0.6 mg/kg/h in rats. It counts as ADME, organism-based. Details: route intravenous. The note with it: rat, 0.6 mg/kg/h infusion.
The nature of series [2]: Bioavailability in rat (dose 10 mg/kg in 10% Encapsin and 2% DMSO p.o.). The note with it: in vivo, po.
The target of series [3] is 5-hydroxytryptamine receptor 1B (Homo sapiens, UniProt P28222). The series can be described thus: Compound was evaluated for binding affinity against human cloned 5-hydroxytryptamine 1B receptor in CHO cells using [3H]5-HT as the radioligand. It counts as cell-based. The gist of the method: (§1)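 Radioligand binding to human cloned receptors: 5-HT1A in HEK 293 cells with [3H]-8-OH-DPAT; 5-HT1B and 5-HT1E in CHO cells with [3H]-5-HT; 5-HT2B in HEK 293 cells with [3H]-5-HT; D2 and D3 in CHO cells with [125I]-iodosulpride. Values are the mean of at least two determinations, each within 0.2 log unit of the mean.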
Sequence of 5-hydroxytryptamine receptor 1B (P28222 whole entry): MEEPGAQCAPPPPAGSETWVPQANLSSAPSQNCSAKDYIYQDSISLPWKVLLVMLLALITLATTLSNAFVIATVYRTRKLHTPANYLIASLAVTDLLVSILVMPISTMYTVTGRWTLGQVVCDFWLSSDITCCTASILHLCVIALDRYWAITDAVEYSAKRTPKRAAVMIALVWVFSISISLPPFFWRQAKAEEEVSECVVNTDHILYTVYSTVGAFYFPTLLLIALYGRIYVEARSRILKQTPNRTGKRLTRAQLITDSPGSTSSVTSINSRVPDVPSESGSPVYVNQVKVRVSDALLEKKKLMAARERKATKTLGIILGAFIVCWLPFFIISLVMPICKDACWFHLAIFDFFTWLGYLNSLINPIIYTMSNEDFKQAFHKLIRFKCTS

Series [4] deals with 5-hydroxytryptamine receptor 1D (Homo sapiens, UniProt P28221). The series can be described thus: Compound was evaluated for binding affinity against human cloned 5-hydroxytryptamine 1D receptor in CHO cells using [3H]5-HT as the radioligand. It counts as cell-based.
Sequence of 5-hydroxytryptamine receptor 1D (P28221 whole entry): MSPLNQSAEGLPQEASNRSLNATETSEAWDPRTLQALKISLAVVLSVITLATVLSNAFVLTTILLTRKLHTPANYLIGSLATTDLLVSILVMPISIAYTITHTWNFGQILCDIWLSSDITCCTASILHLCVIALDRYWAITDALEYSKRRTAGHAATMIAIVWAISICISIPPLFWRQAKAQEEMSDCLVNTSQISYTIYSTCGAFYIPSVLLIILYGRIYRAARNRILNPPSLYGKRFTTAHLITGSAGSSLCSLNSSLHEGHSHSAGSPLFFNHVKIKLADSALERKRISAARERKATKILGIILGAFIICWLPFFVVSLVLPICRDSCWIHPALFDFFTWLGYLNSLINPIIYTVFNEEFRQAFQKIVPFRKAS
The target in series [5] is 5-hydroxytryptamine receptor 1E (Homo sapiens, UniProt P28566). The experiment in a line: Compound was evaluated for binding affinity against human cloned 5-hydroxytryptamine 1E receptor in CHO cells using [3H]5-HT as the radioligand. It counts as cell-based. The gist of the method: as §1
Sequence of 5-hydroxytryptamine receptor 1E (P28566 whole entry): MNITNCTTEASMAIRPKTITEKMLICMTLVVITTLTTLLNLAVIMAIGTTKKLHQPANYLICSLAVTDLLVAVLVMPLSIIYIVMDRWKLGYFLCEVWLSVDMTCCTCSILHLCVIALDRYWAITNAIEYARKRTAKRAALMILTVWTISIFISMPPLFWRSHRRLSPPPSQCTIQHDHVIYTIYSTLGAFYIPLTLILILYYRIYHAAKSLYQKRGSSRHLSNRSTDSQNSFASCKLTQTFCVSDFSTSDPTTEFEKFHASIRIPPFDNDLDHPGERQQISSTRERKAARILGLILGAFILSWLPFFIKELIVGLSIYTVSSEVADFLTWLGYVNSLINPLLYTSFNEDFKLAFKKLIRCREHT
The target in series [6] is 5-hydroxytryptamine receptor 2A (Homo sapiens, UniProt P28223). The experiment in a line: Compound was evaluated for binding affinity against human cloned 5-hydroxytryptamine 2A receptor in HEK 293 cells using [3H]ketanserin as the radioligand. It is filed as cell-based, HEK293.
Sequence of 5-hydroxytryptamine receptor 2A (P28223 whole entry): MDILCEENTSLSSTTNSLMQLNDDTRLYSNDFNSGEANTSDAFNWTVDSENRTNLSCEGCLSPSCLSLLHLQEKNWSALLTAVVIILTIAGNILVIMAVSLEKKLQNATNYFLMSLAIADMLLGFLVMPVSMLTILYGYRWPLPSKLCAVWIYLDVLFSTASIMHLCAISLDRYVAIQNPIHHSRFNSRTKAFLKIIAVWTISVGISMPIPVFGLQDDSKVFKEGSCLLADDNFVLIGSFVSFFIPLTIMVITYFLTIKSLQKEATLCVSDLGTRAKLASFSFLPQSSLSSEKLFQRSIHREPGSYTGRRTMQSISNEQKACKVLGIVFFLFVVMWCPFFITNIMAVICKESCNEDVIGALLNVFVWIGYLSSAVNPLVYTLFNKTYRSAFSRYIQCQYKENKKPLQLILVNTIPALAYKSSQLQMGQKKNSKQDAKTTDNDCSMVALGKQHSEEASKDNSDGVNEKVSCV
Series [7] has as its target T1, 5-hydroxytryptamine receptor 1F (Homo sapiens, UniProt P30939).
T1 sequence (P30939 whole entry): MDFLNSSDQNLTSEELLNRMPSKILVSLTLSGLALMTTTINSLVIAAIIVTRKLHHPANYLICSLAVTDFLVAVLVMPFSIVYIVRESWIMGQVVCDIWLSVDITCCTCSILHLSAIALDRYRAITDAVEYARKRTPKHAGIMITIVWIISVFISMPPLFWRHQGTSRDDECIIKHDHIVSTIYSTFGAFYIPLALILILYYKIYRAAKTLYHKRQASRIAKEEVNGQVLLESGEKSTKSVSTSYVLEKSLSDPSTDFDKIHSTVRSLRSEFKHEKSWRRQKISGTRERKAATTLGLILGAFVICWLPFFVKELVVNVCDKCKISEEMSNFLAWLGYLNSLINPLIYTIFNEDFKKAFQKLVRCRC
The series can be described thus: Compound was evaluated for binding affinity against human cloned 5-hydroxytryptamine 1F receptor in CHO cells using [3H]-5-HT as the radioligand. It is filed as cell-based.

Series [8] has as its target T2, 5-hydroxytryptamine receptor 2C (Homo sapiens, UniProt P28335).
T2 sequence (P28335 whole entry): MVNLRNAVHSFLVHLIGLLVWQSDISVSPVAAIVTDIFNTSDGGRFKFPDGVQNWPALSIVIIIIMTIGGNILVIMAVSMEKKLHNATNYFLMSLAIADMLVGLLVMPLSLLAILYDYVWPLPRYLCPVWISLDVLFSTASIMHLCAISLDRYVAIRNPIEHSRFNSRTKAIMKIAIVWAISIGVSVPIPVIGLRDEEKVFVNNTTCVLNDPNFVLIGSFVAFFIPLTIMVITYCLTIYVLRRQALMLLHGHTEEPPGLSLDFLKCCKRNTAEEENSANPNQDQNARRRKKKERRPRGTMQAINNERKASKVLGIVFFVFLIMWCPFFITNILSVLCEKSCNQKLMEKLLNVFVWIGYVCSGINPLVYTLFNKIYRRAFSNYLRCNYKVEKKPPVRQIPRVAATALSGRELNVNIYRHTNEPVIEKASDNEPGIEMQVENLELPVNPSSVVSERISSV
The experiment in a line: Compound was evaluated for binding affinity against human cloned 5-hydroxytryptamine 2C receptor in HEK 293 cells using [3H]mesulergine as the radioligand. It counts as cell-based, HEK293.

For series [9], the target named is 5-hydroxytryptamine receptor 2B (Homo sapiens, UniProt P41595). The experiment in a line: Compound was evaluated for binding affinity against human cloned 5-HT2B receptor in HEK 293 cells using [3H]5-HT as the radioligand. It counts as cell-based, HEK293. In outline:
as §1

Series [10] has as its target 5-hydroxytryptamine receptor 4 (Homo sapiens, UniProt Q13639). The experiment in a line: Compound was evaluated for the binding affinity against human cloned 5-hydroxytryptamine 4 receptor in HeLa cells using [3H]-LSD as the radioligand. It counts as cell-based.
Series [11] has as its target T3, 5-hydroxytryptamine receptor 7 (Homo sapiens, UniProt P34969). The experiment in a line: Compound was evaluated for binding affinity against human cloned 5-hydroxytryptamine 7 receptor in HEK 293 cells using [3H]5-CT as the radioligand (n=3). It counts as cell-based, HEK293.
Series [12] deals with 5-hydroxytryptamine receptor 6 (Homo sapiens, UniProt P50406). The series can be described thus: Binding affinity against human 5-hydroxytryptamine 6 receptor.
Sequence of 5-hydroxytryptamine receptor 6 (P50406 whole entry): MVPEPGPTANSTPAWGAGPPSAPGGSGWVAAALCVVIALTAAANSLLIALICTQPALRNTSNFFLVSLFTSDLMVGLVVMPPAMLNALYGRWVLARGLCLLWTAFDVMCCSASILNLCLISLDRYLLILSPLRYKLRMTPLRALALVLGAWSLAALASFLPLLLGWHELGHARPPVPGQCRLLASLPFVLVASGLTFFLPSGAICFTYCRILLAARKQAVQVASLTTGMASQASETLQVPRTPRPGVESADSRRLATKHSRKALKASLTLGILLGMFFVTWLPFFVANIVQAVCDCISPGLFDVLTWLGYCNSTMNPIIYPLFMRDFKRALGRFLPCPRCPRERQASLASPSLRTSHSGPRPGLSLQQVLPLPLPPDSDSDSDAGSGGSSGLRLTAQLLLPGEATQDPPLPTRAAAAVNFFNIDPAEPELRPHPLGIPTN
Series [13] has as its target T4, Alpha-1B adrenergic receptor (Homo sapiens, UniProt P35368).
T4 sequence (P35368 whole entry): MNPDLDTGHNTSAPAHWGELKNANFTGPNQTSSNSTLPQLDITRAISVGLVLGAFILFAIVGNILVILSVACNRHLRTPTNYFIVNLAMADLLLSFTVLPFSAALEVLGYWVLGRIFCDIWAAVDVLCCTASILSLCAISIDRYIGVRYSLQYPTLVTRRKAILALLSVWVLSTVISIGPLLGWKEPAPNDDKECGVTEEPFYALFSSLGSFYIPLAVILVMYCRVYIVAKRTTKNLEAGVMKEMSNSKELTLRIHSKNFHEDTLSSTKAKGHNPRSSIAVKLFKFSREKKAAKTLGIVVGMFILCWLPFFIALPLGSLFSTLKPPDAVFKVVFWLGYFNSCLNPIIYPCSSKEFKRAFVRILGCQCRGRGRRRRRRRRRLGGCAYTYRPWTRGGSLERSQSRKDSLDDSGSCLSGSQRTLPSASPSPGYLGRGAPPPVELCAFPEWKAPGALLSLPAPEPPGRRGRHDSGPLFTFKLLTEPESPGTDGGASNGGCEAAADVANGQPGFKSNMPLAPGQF
The series can be described thus: Compound was evaluated for binding affinity against Alpha-1B adrenergic receptor.

The next series has as its target D(3) dopamine receptor (Homo sapiens, UniProt P35462). The series can be described thus: Compound was evaluated for binding affinity against Dopamine receptor D3 in CHO cells using [125I]iodosulpiride as the radioligand. It counts as cell-based. In outline: as §1
For a further series, the target named is D(2) dopamine receptor (Homo sapiens, UniProt P14416). The series can be described thus: Compound was evaluated for binding affinity against Dopamine receptor D2 in CHO cells using [125I]iodosulpiride as the radioligand. It counts as cell-based. In outline: as §1
Sequence of D(2) dopamine receptor (P14416 whole entry): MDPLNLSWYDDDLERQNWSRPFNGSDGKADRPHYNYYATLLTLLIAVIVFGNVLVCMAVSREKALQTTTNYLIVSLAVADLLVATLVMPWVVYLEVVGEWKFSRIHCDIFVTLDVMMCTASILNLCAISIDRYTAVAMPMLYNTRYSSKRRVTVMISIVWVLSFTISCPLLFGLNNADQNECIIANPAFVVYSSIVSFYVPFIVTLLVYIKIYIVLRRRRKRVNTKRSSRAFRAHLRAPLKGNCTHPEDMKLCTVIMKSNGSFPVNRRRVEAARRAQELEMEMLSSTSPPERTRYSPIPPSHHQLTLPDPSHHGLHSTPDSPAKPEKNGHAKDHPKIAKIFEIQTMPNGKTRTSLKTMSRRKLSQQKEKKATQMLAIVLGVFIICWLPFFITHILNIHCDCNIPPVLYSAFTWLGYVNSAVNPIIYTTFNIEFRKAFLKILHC
For series [14], the target named is T5, 5-hydroxytryptamine receptor 1A (Homo sapiens, UniProt P08908).
T5 sequence (P08908 whole entry): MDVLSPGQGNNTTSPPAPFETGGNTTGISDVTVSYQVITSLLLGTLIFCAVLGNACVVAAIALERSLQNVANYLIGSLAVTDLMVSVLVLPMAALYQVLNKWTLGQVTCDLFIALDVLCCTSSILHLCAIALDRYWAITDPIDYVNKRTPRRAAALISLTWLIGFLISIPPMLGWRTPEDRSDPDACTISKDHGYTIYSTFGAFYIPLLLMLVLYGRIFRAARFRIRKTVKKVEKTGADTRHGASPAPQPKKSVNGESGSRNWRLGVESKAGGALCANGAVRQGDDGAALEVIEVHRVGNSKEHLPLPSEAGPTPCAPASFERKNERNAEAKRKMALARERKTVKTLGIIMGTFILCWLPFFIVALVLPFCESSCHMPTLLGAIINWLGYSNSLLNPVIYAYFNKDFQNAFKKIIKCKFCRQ
The experiment in a line: Compound was evaluated for binding affinity against human cloned 5-hydroxytryptamine 1A receptor in HEK 293 cells using [3H]8-OH-DPAT as the radioligand. It counts as cell-based, HEK293. In outline:
as §1

The species named for series [15] is Rattus norvegicus. The experiment in a line: Blood: Brain distribution ratio is determined in rat. It counts as ADME, organism-based. In outline:
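Rats received iv infusion for 8 h, and the brain:blood ratio was taken at steady state.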

The nature of series [16]: Bioavailability in rat (dose 3 mg/kg in 1% methylcellulose ). It counts as ADME, organism-based. The note with it: in vivo. In outline: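 Oral suspension dose of 3 mg/kg in 1% methylcellulose (v/v) aq to rats (n=3). Blood levels were measured by LC/MS/MS to derive AUC/dose and bioavailability.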
Series [17] deals with T3, 5-hydroxytryptamine receptor 7. The experiment in a line: Displacement of [3H]-5-CT from human 5-hydroxytryptamine 7 receptor expressed in HEK-293 cells. It is filed as cell-based, HEK293.
Series [18] can be described thus: Bioavailability was determined upon 10 mg/kg in 1% methylcellulose peroral administration in rats. The note with it: rat, in vivo, po. It counts as ADME, organism-based. In outline:
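Rats were given 10 mg/kg orally as a suspension in 1% methylcellulose (v/v) aq (n=3). Blood drug levels were determined by LC/MS/MS, and AUC/dose and bioavailability were derived from them.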

Series [19] has as its system Rattus norvegicus. The experiment in a line: Pharmacokinetic property( plasma concentration) was determined upon 10 mg/kg in 1% methylcellulose peroral administration in rats. It counts as ADME, organism-based. Details: dose 10 mg/kg, route oral. The following applies: in vivo, po.

Molecules are shown by their SMILES. pKi: −log10 of the molar value.

Sequence of 5-hydroxytryptamine receptor 4 (Q13639 whole entry): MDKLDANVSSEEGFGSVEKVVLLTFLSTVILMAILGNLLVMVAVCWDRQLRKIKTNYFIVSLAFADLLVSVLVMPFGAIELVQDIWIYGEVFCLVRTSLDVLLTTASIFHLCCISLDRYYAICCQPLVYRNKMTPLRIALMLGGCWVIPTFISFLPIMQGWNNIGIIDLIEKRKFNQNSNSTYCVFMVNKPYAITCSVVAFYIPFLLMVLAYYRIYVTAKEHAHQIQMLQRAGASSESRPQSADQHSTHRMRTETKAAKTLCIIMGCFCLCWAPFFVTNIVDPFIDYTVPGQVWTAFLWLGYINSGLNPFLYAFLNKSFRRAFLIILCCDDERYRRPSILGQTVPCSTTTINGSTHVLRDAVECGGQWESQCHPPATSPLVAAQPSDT
Sequence of D(3) dopamine receptor (P35462 whole entry): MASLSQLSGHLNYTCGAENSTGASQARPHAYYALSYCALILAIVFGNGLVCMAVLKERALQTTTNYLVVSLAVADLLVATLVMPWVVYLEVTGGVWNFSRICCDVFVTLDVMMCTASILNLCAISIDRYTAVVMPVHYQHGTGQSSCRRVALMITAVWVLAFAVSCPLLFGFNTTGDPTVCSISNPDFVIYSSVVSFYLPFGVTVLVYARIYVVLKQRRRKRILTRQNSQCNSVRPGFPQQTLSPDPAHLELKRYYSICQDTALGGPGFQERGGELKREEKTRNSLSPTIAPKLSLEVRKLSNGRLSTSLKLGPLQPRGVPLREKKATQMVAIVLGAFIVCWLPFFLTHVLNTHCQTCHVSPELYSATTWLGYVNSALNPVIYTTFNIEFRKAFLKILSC
Sequence of 5-hydroxytryptamine receptor 2B (P41595 whole entry): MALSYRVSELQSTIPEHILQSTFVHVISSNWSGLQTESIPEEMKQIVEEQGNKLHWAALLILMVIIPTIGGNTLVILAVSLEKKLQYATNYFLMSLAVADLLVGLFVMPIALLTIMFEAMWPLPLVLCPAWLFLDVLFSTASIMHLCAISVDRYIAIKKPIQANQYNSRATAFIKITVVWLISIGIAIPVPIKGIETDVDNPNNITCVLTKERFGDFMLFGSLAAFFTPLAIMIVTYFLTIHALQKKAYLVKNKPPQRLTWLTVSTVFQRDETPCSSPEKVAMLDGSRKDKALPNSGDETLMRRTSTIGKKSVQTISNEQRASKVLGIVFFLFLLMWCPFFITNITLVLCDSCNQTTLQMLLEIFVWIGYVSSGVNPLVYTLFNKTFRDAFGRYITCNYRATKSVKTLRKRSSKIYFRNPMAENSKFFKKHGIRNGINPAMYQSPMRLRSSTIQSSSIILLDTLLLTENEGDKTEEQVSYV
T3 sequence (P34969 whole entry): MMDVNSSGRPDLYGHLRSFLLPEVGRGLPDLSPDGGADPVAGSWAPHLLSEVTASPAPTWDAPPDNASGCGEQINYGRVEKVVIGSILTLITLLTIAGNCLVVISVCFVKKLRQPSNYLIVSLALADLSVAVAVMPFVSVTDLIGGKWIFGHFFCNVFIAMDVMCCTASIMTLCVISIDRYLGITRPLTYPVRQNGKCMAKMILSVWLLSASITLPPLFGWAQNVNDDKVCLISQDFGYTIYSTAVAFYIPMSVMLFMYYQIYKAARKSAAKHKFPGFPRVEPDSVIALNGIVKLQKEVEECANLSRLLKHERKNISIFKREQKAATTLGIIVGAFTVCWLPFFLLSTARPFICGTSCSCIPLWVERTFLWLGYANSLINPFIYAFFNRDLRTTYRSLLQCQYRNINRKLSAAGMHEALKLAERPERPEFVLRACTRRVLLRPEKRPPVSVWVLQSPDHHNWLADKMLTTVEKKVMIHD

`COc1ccc(NS(=O)(=O)c2sc3ccc(Cl)cc3c2C)cc1N1CCNCC1` yielded a clearance in series [1] of 8 mL/min/kg. For the same molecule, the bioavailability in series [2] amounted to 82%.
Turning to `COc1ccc(S(=O)(=O)N2CCc3ccc(I)cc32)cc1N1CCNCC1`, the pKi is 5.90 in [3]; 6.70 in series [4]; less than 5.00 in series [5]; less than 5.40 in series [6]; less than 5.10 in series [7]; 6.20 in series [8]. For the same molecule, the pKi in [9] was 6.20; in [10], 5.40; in series [11] it was 9.50; in series [12] it was 9.50; in [13] it was 6.00; at D(3) dopamine receptor it was 6.00. Also, the pKi is 5.60 at D(2) dopamine receptor and 6.30 in series [14].
Turning to `COc1ccc(S(=O)(=O)Nc2cc(Cl)cc(Cl)c2Cl)cc1N1CCNCC1`, the pKi in series [3] is less than 5.00; in series [4], less than 5.50; in series [5], less than 5.00; in [6] it was less than 5.00; in series [7] it was less than 5.00; in [8] it was 6.00. The pKi in series [9] is 5.70; in series [10], less than 5.00; in series [11], 8.70; in series [12], 8.70; in [13] it was less than 5.40; on D(3) dopamine receptor, less than 5.40. For the same molecule, the pKi was less than 5.00 at D(2) dopamine receptor and 5.40 in series [14]. The Distribution ratio in the series listed under Rattus norvegicus [15] worked out at 0.02. For the same molecule, the bioavailability in series [16] was greater than 80%. Moreover, in series [1], the clearance is 2 mL/min/kg.
Turning to `COc1ccc(S(=O)(=O)Nc2cc(Br)cc(F)c2Br)cc1N1CCNCC1`, the pKi in series [3] was less than 5.40; in series [4], less than 5.40; in series [5], less than 5.00; in series [6], less than 5.10; in series [7], less than 5.00; in series [8], less than 5.30. For the same molecule, the pKi in series [9] is less than 5.40; in series [10], less than 5.30; in [17], less than 5.00; in series [13] it was less than 5.10; on D(3) dopamine receptor, less than 5.30; on D(2) dopamine receptor it was less than 5.30. The pKi in series [14] was less than 5.20. The same molecule yielded a clearance in series [1] of 14 mL/min/kg. This molecule also showed a bioavailability in series [2] of 65%.
Regarding `COc1ccc(S(=O)(=O)Nc2cc(Cl)cc(Cl)c2)cc1N1CCNCC1`, the negative-log Ki (pKi) in [12] is 9.20. Besides, the Distribution ratio in the series listed under Rattus norvegicus [15] was 0.02. In [18], the bioavailability is 51%. The clearance in series [1] was 4 mL/min/kg. Besides, the AUC in the series on Rattus norvegicus [19] is recorded as 450 uM min uM-1.
Consider `COc1ccc(S(=O)(=O)Nc2cc(Br)ccc2Br)cc1N1CCNCC1`, for which the pKi in series [3] is less than 5.30; in series [4] it was less than 5.80; in [5], less than 5.00; in series [6], less than 5.00; in [7], less than 5.00; in series [8] it was less than 5.30. The pKi in series [9] was less than 5.50; in series [10] it was 5.50; in series [12], 9.00; in series [13], less than 5.70; on D(3) dopamine receptor, less than 5.30; on D(2) dopamine receptor, less than 5.00. In addition, the pKi in series [14] was less than 5.50. In addition, in the series listed under Rattus norvegicus [15], the Distribution ratio stood at 0.38. In series [16], this molecule registered a bioavailability of 20%. Besides, in [1], the clearance worked out at 43 mL/min/kg.

What is called clearance is the rate of elimination divided by the concentration. Lower therefore signals inefficient removal. What is called bioavailability is dose-corrected exposure relative to a reference, in per cent. Low values mean poor availability, high ones good availability. As a reminder, the pKi is −log10 of the Ki, conventionally taken in molar units. Low readings indicate a large Ki, high ones a small Ki.
